Results: ChEMBL document CHEMBL2384995, “Discovery of highly potent triazole antifungal derivatives by heterocycle-benzene bioisosteric replacement” (Eur J Med Chem, 2013)
In brackets after ≈: the same amount, converted by molar mass.

Experiments:
[1] = AUC (0 to infinity) in Sprague-Dawley rat at 15 mg/kg, po by LC/MS/MS analysis; assay type: ADME, organism-based; design: time infinity, dose 15 mg/kg, route oral; conditions: plasma
Method in brief: (§1)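 Single oral dose of 15 mg/kg in Sprague-Dawley rats. Blood was drawn from the orbital venous plexus at several time points and plasma drug levels were quantified by LC/MS/MS, from which the pharmacokinetic parameters were obtained.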

[2] = Cmax in Sprague-Dawley rat at 15 mg/kg, po by LC/MS/MS analysis; assay type: ADME, organism-based; design: dose 15 mg/kg, route oral; conditions: in vivo; method in brief: as §1
[3] = Half life in Sprague-Dawley rat at 15 mg/kg, po by LC/MS/MS analysis; assay type: ADME, organism-based; design: dose 15 mg/kg, route oral; conditions: in vivo; method in brief: as §1
[4] = Tmax in Sprague-Dawley rat at 15 mg/kg, po by LC/MS/MS analysis; assay type: ADME, organism-based; design: dose 15 mg/kg, route oral; conditions: in vivo; method in brief: as §1
Cryptococcus neoformans [5] = assay: Ratio of fluconazole MIC80 to compound MIC80 for Cryptococcus neoformans; assay type: functional
Candida tropicalis = assay: Antifungal activity against Candida tropicalis after 24 hrs by NCCLS method; assay type: functional
Method in brief: (§2)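 Broth microdilution in 96-well plates following NCCLS recommendations, using ATCC strains or clinical isolates. Compounds were dissolved in DMSO and serially diluted in growth medium. Yeast plates were incubated at 35 °C and read at 24 h. MIC80 is the lowest concentration giving turbidity of […] inhibition relative to the drug-free growth control.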

Trichophyton rubrum [6] = assay: Ratio of fluconazole MIC80 to compound MIC80 for Trichophyton rubrum; assay type: functional
Candida albicans = assay: Antifungal activity against Candida albicans after 24 hrs by NCCLS method; assay type: functional; method in brief: as §2
Aspergillus fumigatus = assay: Antifungal activity against Aspergillus fumigatus after 7 days by NCCLS method; assay type: functional; conditions: 168 h
Method in brief: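 Microtest-plate serial dilution per NCCLS, with the strain taken from ATCC or a clinical source. Compounds were prepared in DMSO and serially diluted in growth medium. Growth was read after 7 days. The endpoint is the lowest concentration producing ≥80% turbidity inhibition versus the untreated growth control.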

Trichophyton rubrum [7] = assay: Antifungal activity against Trichophyton rubrum by NCCLS method; assay type: functional
Method in brief: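 Dermatophyte MIC by NCCLS broth serial dilution in 96-well plates, using an ATCC or clinical isolate. DMSO solutions were serially diluted in growth medium and incubated at 28 °C.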

Cryptococcus neoformans [8] = assay: Antifungal activity against Cryptococcus neoformans after 72 hrs by NCCLS method; assay type: functional
Method in brief: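 NCCLS serial-dilution MIC assay in 96-well plates against an ATCC or clinical yeast isolate. Test agents were taken up in DMSO and diluted serially in growth medium. Plates were held at 35 °C and growth was scored at 72 h. MIC80 is the lowest concentration reducing turbidity by at least 80% compared with the control culture.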

[9] = Candida albicans, 24 h, read-out: MIC80
[10] = Cryptococcus neoformans, 72 h, read-out: MIC80

`CN(Cc1ccc(I)cc1)CC(O)(Cn1cncn1)c1ccc(F)cc1F` (stereo not drawn) gave an AUC(0-inf) [1] of 546 ng·h/mL, a Cmax [2] of 297 ng/mL and a half-life [3] of 1.38 h. The Tmax [4] was 0.9 h.
`OC(CN1CCN(Cc2nc3ccccc3s2)CC1)(Cn1cncn1)c1ccc(F)cc1F` (racemic) showed an AUC(0-inf) [1] of 1420 ng·h/mL, a Cmax [2] of 508 ng/mL and a Ratio (Cryptococcus neoformans [5]) of 125. The MIC80 (Candida tropicalis) was 0.004 µg/mL (≈ 0.0085 µM), the half-life [3] was 1.27 h and the Ratio (Trichophyton rubrum [6]) was 16. For the same compound, the MIC80 (Candida albicans) was 0.016 µg/mL (≈ 0.034 µM), the MIC80 (Aspergillus fumigatus) was 64 µg/mL (≈ 136 µM) and the MIC80 (Trichophyton rubrum [7]) was 0.0625 µg/mL (≈ 0.133 µM). For the same compound, the Tmax [4] was 0.8 h and the MIC80 (Cryptococcus neoformans [8]) was 0.016 µg/mL (≈ 0.034 µM).
With `CN(Cc1cccs1)CC(O)(Cn1cncn1)c1ccc(F)cc1F` (racemic) the Ratio (Cryptococcus neoformans [5]) was 125, the MIC80 (Candida tropicalis) was 0.125 µg/mL (≈ 0.343 µM) and the MIC80 (Candida albicans; [9]) was 1 µg/mL (≈ 2.74 µM). The MIC80 (Aspergillus fumigatus) was 16 µg/mL (≈ 43.9 µM), the MIC80 (Trichophyton rubrum [7]) was 1 µg/mL (≈ 2.74 µM) and the MIC80 (Cryptococcus neoformans [8]; [10]) was 0.016 µg/mL (≈ 0.0439 µM).
Work on `CN(Cc1ccco1)CC(O)(Cn1cncn1)c1ccc(F)cc1F` (racemic) yielded a Ratio (Cryptococcus neoformans [5]) of 32, an MIC80 (Candida tropicalis) of 0.016 µg/mL (≈ 0.0459 µM) and an MIC80 (Candida albicans; [9]) of 0.0625 µg/mL (≈ 0.179 µM). It also gave an MIC80 (Aspergillus fumigatus) of 64 µg/mL (≈ 184 µM), an MIC80 (Trichophyton rubrum [7]) of 1 µg/mL (≈ 2.87 µM) and an MIC80 (Cryptococcus neoformans [8]; [10]) of 0.0625 µg/mL (≈ 0.179 µM).
In the case of `CN(Cc1ccc2ccccc2n1)CC(O)(Cn1cncn1)c1ccc(F)cc1F` (racemic), the Ratio (Cryptococcus neoformans [5]) was 8, the MIC80 (Candida tropicalis) was 1 µg/mL (≈ 2.44 µM) and the MIC80 (Candida albicans; [9]) was 4 µg/mL (≈ 9.77 µM). For the same compound, the MIC80 (Aspergillus fumigatus) was over 64 µg/mL, the MIC80 (Trichophyton rubrum [7]) was 4 µg/mL (≈ 9.77 µM) and the MIC80 (Cryptococcus neoformans [8]; [10]) was 0.25 µg/mL (≈ 0.611 µM).
Work on `CN(Cc1ccccn1)CC(O)(Cn1cncn1)c1ccc(F)cc1F` (racemic) yielded a Ratio (Cryptococcus neoformans [5]) of 8, an MIC80 (Candida tropicalis) of 0.0625 µg/mL (≈ 0.174 µM) and an MIC80 (Candida albicans; [9]) of 1 µg/mL (≈ 2.78 µM). For the same compound, the MIC80 (Aspergillus fumigatus) was over 64 µg/mL, the MIC80 (Trichophyton rubrum [7]) was 4 µg/mL (≈ 11.1 µM) and the MIC80 (Cryptococcus neoformans [8]; [10]) was 0.25 µg/mL (≈ 0.696 µM).
`CN(Cc1nc2ccccc2[nH]1)CC(O)(Cn1cncn1)c1ccc(F)cc1F` (racemic) showed an MIC80 (Candida tropicalis) of 0.25 µg/mL (≈ 0.627 µM), an MIC80 (Candida albicans; [9]) of 4 µg/mL (≈ 10 µM) and an MIC80 (Aspergillus fumigatus) of over 64 µg/mL. It also gave an MIC80 (Trichophyton rubrum [7]) of over 64 µg/mL and an MIC80 (Cryptococcus neoformans [8]; [10]) of 16 µg/mL (≈ 40.2 µM).
Work on `OC(CN1CCN(Cc2cccs2)CC1)(Cn1cncn1)c1ccc(F)cc1F` (racemic) yielded a Ratio (Cryptococcus neoformans [5]) of 8, an MIC80 (Candida tropicalis) of 0.016 µg/mL (≈ 0.0381 µM) and an MIC80 (Candida albicans; [9]) of 0.0625 µg/mL (≈ 0.149 µM). The MIC80 (Aspergillus fumigatus) was 16 µg/mL (≈ 38.1 µM), the MIC80 (Trichophyton rubrum [7]) was 4 µg/mL (≈ 9.54 µM) and the MIC80 (Cryptococcus neoformans [8]; [10]) was 0.25 µg/mL (≈ 0.596 µM).
For `OC(CN1CCN(Cc2ccc3ccccc3n2)CC1)(Cn1cncn1)c1ccc(F)cc1F` (racemic), the Ratio (Cryptococcus neoformans [5]) was 32, the MIC80 (Candida tropicalis) was 0.016 µg/mL (≈ 0.0344 µM) and the MIC80 (Candida albicans; [9]) was 1 µg/mL (≈ 2.15 µM). It also gave an MIC80 (Aspergillus fumigatus) of 2 µg/mL (≈ 4.31 µM), an MIC80 (Trichophyton rubrum [7]) of 0.25 µg/mL (≈ 0.538 µM) and an MIC80 (Cryptococcus neoformans [8]; [10]) of 0.0625 µg/mL (≈ 0.135 µM).
`OC(CN1CCN(Cc2ccccn2)CC1)(Cn1cncn1)c1ccc(F)cc1F` (racemic) gave a Ratio (Cryptococcus neoformans [5]) of 2, an MIC80 (Candida tropicalis) of 1 µg/mL (≈ 2.41 µM) and an MIC80 (Candida albicans; [9]) of 0.0625 µg/mL (≈ 0.151 µM). The MIC80 (Aspergillus fumigatus) was 16 µg/mL (≈ 38.6 µM), the MIC80 (Trichophyton rubrum [7]) was 1 µg/mL (≈ 2.41 µM) and the MIC80 (Cryptococcus neoformans [8]; [10]) was 1 µg/mL (≈ 2.41 µM).
`OC(CN1CCN(Cc2nc3ccccc3[nH]2)CC1)(Cn1cncn1)c1ccc(F)cc1F` (racemic) showed an MIC80 (Candida tropicalis) of 1 µg/mL (≈ 2.21 µM), an MIC80 (Candida albicans; [9]) of 4 µg/mL (≈ 8.82 µM) and an MIC80 (Aspergillus fumigatus) of over 64 µg/mL. For the same compound, the MIC80 (Trichophyton rubrum [7]) was 64 µg/mL (≈ 141 µM) and the MIC80 (Cryptococcus neoformans [8]; [10]) was 16 µg/mL (≈ 35.3 µM).
With `OC(CN1CCN(Cc2nc3ccccc3o2)CC1)(Cn1cncn1)c1ccc(F)cc1F` (racemic) the Ratio (Cryptococcus neoformans [5]) was 32, the MIC80 (Candida tropicalis) was 0.004 µg/mL (≈ 0.0088 µM) and the Ratio (Trichophyton rubrum [6]) was 4. For the same compound, the MIC80 (Candida albicans; [9]) was 0.0625 µg/mL (≈ 0.138 µM), the MIC80 (Aspergillus fumigatus) was 0.25 µg/mL (≈ 0.55 µM) and the MIC80 (Trichophyton rubrum [7]) was 0.25 µg/mL (≈ 0.55 µM). For the same compound, the MIC80 (Cryptococcus neoformans [8]; [10]) was 0.0625 µg/mL (≈ 0.138 µM).
`OC(CN1CCN(Cc2nc3ccccc3s2)CC1)(Cn1cncn1)c1ccc(F)cc1F` (single isomer, unassigned; (+)) gave an MIC80 (Candida albicans) of 0.0625 µg/mL (≈ 0.133 µM) and an MIC80 (Cryptococcus neoformans [8]) of 0.0625 µg/mL (≈ 0.133 µM).
In the case of `OC(CN1CCN(Cc2nc3ccccc3s2)CC1)(Cn1cncn1)c1ccc(F)cc1F` (stereo in doubt; (-)-8f), the MIC80 (Candida albicans) was under 0.016 µg/mL and the MIC80 (Cryptococcus neoformans [8]) was under 0.016 µg/mL.
In the case of `OC(Cn1cncn1)(Cn1cncn1)c1ccc(F)cc1F` [FLUCONAZOLE], the MIC80 (Candida tropicalis) was 4 µg/mL (≈ 13.1 µM), the MIC80 (Candida albicans; [9]) was 0.25 µg/mL (≈ 0.816 µM) and the MIC80 (Aspergillus fumigatus) was over 64 µg/mL. It also gave an MIC80 (Trichophyton rubrum [7]) of 1 µg/mL (≈ 3.27 µM) and an MIC80 (Cryptococcus neoformans [8]; [10]) of 2 µg/mL (≈ 6.53 µM).
